The text below walks through data of PubChem BioAssay AID504383 (The Scripps Research Institute Molecular Screening Center, 2011).

Screen size: about 2,500 compounds; about 1,200 (48%) were called active. The set was probably picked from earlier hits. This is one part of the list. Values without a mark were called inactive.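 Rule for the calls: active = mean activation above the low control average plus 3 SD, as set in the primary screen (cut at about 12% in these data); inactive = the rest.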

In the test the target is Troponin I, cardiac muscle (Homo sapiens) + Troponin T, cardiac muscle (Homo sapiens) + Troponin C, slow skeletal and cardiac muscles (Homo sapiens) (UniProt P19429+P45379+P63316). Put plainly: calcium sensitizers of cardiac thin filaments – biochemical, IANBD-TnC fluorescence, triplicate, confirmation (AID 504383).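 Note: 0% = DMSO at 0.472 mM calcium and 100% = DMSO at 2.9 mM calcium.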 To be noted: IANBD-labeled cardiac RTF, Ca2+ sensitivity fluorescence; at 7.2 µM; hits give high values; scaled from EC20 to saturating calcium; tested at EC20 calcium, 0.472 mM. In a few lines: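 Test system: labelled regulated thin filament protein complex. Dosing: single nominal compound dose of 7.2 µM. Benchmarks: EC20 and EC100 calcium wells. Read-out basis: fluorescence gain scaled between EC20 and EC100 calcium controls. Probe or stimulus: submaximal calcium at 0.472 mM (EC20). Technique: fluorescence. Times: 15 min compound exposure, 25 °C.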
`CCNC(=S)NNC(=O)CCn1cc(C)cn1`: the activation was 6.76%. For `CC(=O)Nc1sc(/C(C#N)=C\c2cccc(Cl)c2)nc1-c1ccc(C)cc1` the value was 49.1% (active); for `O=C(CSC1CC(=O)N(c2ccc(C(=O)O)cc2)C1=O)Nc1ccc2ccccc2c1` (centres undefined), 1.35%. For `Cc1ccccc1C(=O)NC(=S)NC1CC1` the value was 0.94%; for `Cc1ccc(NC(=O)COc2ccc(/C=N/NC(=O)CSCc3ccccc3)cc2)cc1`, 58.9% (active).

With `COC(=O)Cc1ccc(NC(=S)NCCCN2CCOCC2)cc1`, the activation is 2.97%. With `CN1CC=C2C(C#N)=C(N)C(C#N)(C#N)[C@H](c3ccoc3)[C@H]2C1`, the activation is 62.5% (active). As to `CC1=NN(c2ccc(C)c(C)c2)C(=O)/C1=C/c1ccc2c(c1)n(C)c(=O)n2C`, the activation was 57.9% (active). In the case of `CCOC(=O)c1c(C)oc2c1c(C=NCCO)c(O)c1ccccc12` it was 4.94%. In the case of `O=C(Nc1ccccc1)C1CC2CCCC(C1)C2=O` (centres undefined) it was 8.65%; in that of `O=C(CSc1nnc(COc2ccccc2)o1)N1CCN(c2ccccc2)CC1`, 55.2% (active); in that of `CCCS(=O)(=O)N1CCC(C(=O)NCCCN2CCC(Cc3ccccc3)CC2)CC1`, 6.98%. For `COc1cc(NC(=O)[C@@H]2CCCN2S(=O)(=O)c2cccc3cccnc23)cc(OC)c1OC` the value was 7.77%; for `CCCC(NC(=O)CCc1c(C)c2cc3c(-c4ccccc4)coc3cc2oc1=O)C(=O)O` (centres undefined), 181% (active); for `CCOC(=O)/C(C#N)=C/c1ccc(N2CCN(Cc3ccccc3)CC2)cc1`, 285% (active). Regarding `Cc1ccc(C)c(C2=NNC(=O)CC2)c1`, the activation is 2.35%. As for `COc1cc(/C=C(/C#N)C(=O)NCCCc2ccccc2)ccc1OCC(=O)O`, the activation was 11.5%. For `CN(C)c1ccc(/C=C/c2ccc3ccccc3n2)cc1` the value was 14.9% (active); for `COc1ccc(OC)c(NC(=O)c2cc(S(=O)(=O)N(C)C)ccc2N2CCCC2)c1`, 7.08%. For `CC(=O)c1ccc(NC(=O)C2CCCN(S(=O)(=O)c3c(C)[nH]c(=O)[nH]c3=O)C2)cc1` (centres undefined) the value was 58.6% (active); for `O=[N+]([O-])c1cc(-c2nc(-c3ccncc3)no2)ccc1Cl`, 7.62%. Turning to `CC1=Nc2ccccc2/C1=C/c1sc(=S)n(-c2cccc(C(=O)O)c2)c1O`, the activation is 13.1% (active). In the case of `CCN(CC)c1ccc(/C=C/c2cc(-c3ccccc3)c3ccccc3n2)cc1` it was 19.4% (active); in that of `Cc1ccc(NC(=O)c2cc(S(=O)(=O)N3CCCCC3)ccc2N2CCOCC2)cc1S(=O)(=O)N(C)C`, 7.6%; in that of `O=C(c1ccc([N+](=O)[O-])cc1[N+](=O)[O-])n1cnc2ccccc21`, -1.33%.

On to `COC(=O)c1sc(N2C(=O)C(O)=C(C(=O)c3ccc(C)o3)C2c2ccc(F)cc2)nc1C` (centres undefined), for which the activation is 35% (active).

Consider `N=c1oc2c3c4c(cc2cc1C(=O)Nc1ccccc1)CCCN4CCC3`, for which the activation is 88.7% (active). In the case of `CCOC(=O)C(C)Sc1nnc(Cc2cc(=O)[nH]c(=O)[nH]2)n1-c1ccc(Cl)cc1` (centres undefined) it was 10.2%; in that of `O=c1cc(CN2CCCc3ccccc32)nc2sccn12`, 5.39%; in that of `Cc1ccc(N2C3=C(C(=O)CC(C)(C)C3)C(c3cn(C)nc3C)C3=C2CC(C)(C)CC3=O)cc1`, 35.1% (active).

As to `COc1ccc(/C=C2\Oc3cc(OC(=O)N4CCOCC4)ccc3C2=O)c(OC)c1`, the activation is 19.2% (active). As to `OCC[n+]1ccc(/C=C/c2c[nH]c3ccccc23)cc1`, the activation is 6.81%. For `COC(=O)CCN(C(=O)c1ccc([N+](=O)[O-])cc1)c1ccccn1` the value was 19.7% (active); for `COCCCn1c(=O)/c(=C\c2cccc(OC)c2OC)s/c1=C(/C#N)C(=O)Nc1ccc(C(=O)O)cc1`, 22.2% (active); for `COc1ccc(-c2c(C#N)c(N)nc3sc(C(=O)c4ccccc4)c(N)c23)cc1`, -1.46%. For `CCOC(=O)C1=C(C)N(CCCCCC(=O)O)C(=O)NC1c1ccccc1Cl` (centres undefined) the value was 6.32%; for `C/C(=N\NC(=O)c1cc2c(s1)CCC(C)C2)c1ccc[nH]1` (centres undefined), 5.66%. `COC(=O)c1ccc(-c2ccc(F)cc2)nc1C`: the activation was -3.68%. In the case of `O=C(c1ccccc1)c1ccccc1C(=O)c1ccccc1` it was 12.7% (active). In the case of `O=C(CC1SC(N2CCCCC2)=NC1=O)Nc1ccc(C(=O)NCc2ccccc2)cc1` (centres undefined) it was 9.91%. Consider `CCOc1ccc(NC(=O)/C(C#N)=C\c2ccc(N3CCCC3)c(C)c2)cc1`, for which the activation was 1.35%. In the case of `O=C(N/N=C/c1cc(Cl)cc(Cl)c1O)c1ccncc1` it was 17.9% (active); in that of `Cc1ccc(N=C2NC(=O)/C(=C/c3cn(C)c4ccccc34)S2)cc1C`, 6.33%.

With `CC(C)C[C@@H](CN=[N+]=[N-])N1CCN(C)CCC1=O`, the activation is -0.6%. In the case of `CCCC(=O)NCCCc1nc2ccccc2n1C` it was 124% (active); in that of `COc1cc(OC)cc(C(=O)N(Cc2ccco2)c2c(N)n(Cc3ccccc3)c(=O)[nH]c2=O)c1`, 7.79%; in that of `O=C(/C=C(O)/C=C/c1ccc(O)cc1)/C=C/c1ccc(O)cc1`, 10.7%. For `COc1cc2nc(/C=C/c3ccc(N(C)C)cc3)sc2cc1SC` the value was -0.52%; for `CC(=O)c1cc2c(cc1N/C(=N/S(=O)(=O)c1ccc(Br)cc1)c1ccccc1)OCO2`, 5.61%. In the case of `CCN1C(=O)/C(=C/N2CCc3ccccc32)SC1=S` it was 50% (active); in that of `COc1ccc(-n2c(O)c(/C=N/NS(=O)(=O)c3cccc([N+](=O)[O-])c3)c3ccccc3c2=O)cc1OC`, 9.84%; in that of `O=[n+]1c2c(n([O-])c3cc(F)c(N4CCCC4)cc31)CCC2`, 92% (active).

Take `Cc1[nH]c(=O)c(C#N)c(C)c1Cl`: the activation was 9.65%.

As for `CC(=O)c1cccc(Nc2cc(C)nc3ccc(C)cc23)c1`, the activation is 25.6% (active). In the case of `CN(C)c1ccc(/C=C2\SC(=O)N(CC(O)Cn3c4ccccc4c4ccccc43)C2=O)cc1` (centres undefined) it was 14.3% (active); in that of `COC(=O)N1CCN(S(=O)(=O)c2ccc(F)cc2)CC1`, 8.33%; in that of `C[C@H]1CCC(=O)N([C@H](CSc2ccc(Br)cc2)Cc2ccccc2)CC1`, 6.56%. With `C=CCn1cccc(C(=O)Nc2ccc(OC)c(Cl)c2)c1=O`, the activation is 7.57%. Consider `COc1ccc(-n2nnnc2SCC(=O)c2cc3ccccc3o2)cc1`, for which the activation is 40.8% (active). In the case of `COc1cccc(C2C3CN(C)CC=C3C(C#N)=C(N)C2(C#N)C#N)c1OC` (centres undefined) it was 8.43%. As for `CCOC(=O)/C(C#N)=C\C=C1C=CN(C)C=C1`, the activation was 8.19%. For `O=C(Cn1cnc2ccccc2c1=O)c1ccc(Br)cc1` the value was 424% (active); for `CCOCCCn1c(=NC(=O)c2cccs2)c(C#N)cc2c(=O)n3cccc(C)c3nc21`, 19% (active). As to `COc1ccc(NC(=O)C2CC2)cc1OC1CCCC1`, the activation is -0.05%. For `CCOc1ccc(C(=O)NCC(=O)N2CCC3CCCCC3C2)cc1OCC` (centres undefined) the value was 167% (active); for `COc1ccc2cc(CN(CC3CCCO3)C(=S)NCc3ccco3)c(=O)[nH]c2c1` (centres undefined), 1.66%. For `O=C(Cc1ccccc1)Nn1c(O)c(/C=C2\C=Nc3ccccc32)sc1=S` the value was 87.3% (active). For `COC(=O)c1cc(NC(=O)c2ccccc2)c(=O)oc1C/C=N\OCc1ccc(Cl)cc1Cl` the value was 3.6%; for `CCOc1ccc(Nc2nc(N)c([N+](=O)[O-])c(NCc3ccccc3)n2)cc1`, 7.49%; for `CCOC(=O)c1nc2cc3n(c(CC(C)C)c-2c1C)CC(C)=C3C`, 1.31%. Regarding `CN(C)/C=C1\C=C2C(=O)c3ccccc3N2C1=O`, the activation was 87.3% (active). For the compound `CCN1C(=O)/C(=C\C=C2/C=CC=CN2CC)SC1=S`, the activation was 431% (active). For `CCN(CC)c1ccc2oc(=O)c(C)nc2c1` the value was 364% (active). For `Cc1noc(/C=C/c2ccc(-c3ccccc3Cl)o2)c1[N+](=O)[O-]` the value was -1.31%; for `COc1ccc2c(CC(=O)N[C@@H](Cc3c[nH]c4ccccc34)C(=O)O)cc(=O)oc2c1`, 16.7% (active).

Consider `CC(C)CC1=NN2C(=N)/C(=C\c3coc4ccccc4c3=O)C(=O)N=C2S1`, for which the activation was 13.7% (active). For `Cc1ccccc1NC(=S)Nc1ccc(Br)cc1` the value was 9.23%; for `O=C(c1cc(Cl)ccc1O)N1CCN(S(=O)(=O)c2cccs2)CC1`, 683% (active). In the case of `O=C1c2cccc3c(N4CCCCC4)ccc(c23)C(=O)N1c1ccc(O)cc1` it was 10.7%. In the case of `CCn1cc(Cl)c(C(=O)NNC(=O)CCn2cc([N+](=O)[O-])cn2)n1` it was 23.9% (active); in that of `CCN(CC)c1ccc(/C=c2\sc3nc4ccccc4n3c2=O)c(O)c1`, 41.3% (active).

Turning to `Cc1ccc(S(=O)(=O)Nc2ccccc2N(C)S(=O)(=O)c2ccc(C)cc2)cc1`, the activation was 9.04%. With `Cc1cc(C)c2nc(NC(=O)C3CCCO3)sc2c1` (centres undefined), the activation was 36.3% (active). In the case of `CCOC(=O)/C(=N\Nc1ccc(C(C)=O)cc1)c1csc(Nc2ccccc2)n1` it was 11.1%; in that of `c1ccc(-c2cnn3c(-c4ccccc4)c(-c4ccccc4)nc3n2)cc1`, 3.13%; in that of `CN1CCC(N(CCc2ccccc2)C(=O)CCC(=O)O)CC1`, 146% (active).

With `C/C(=N/Nc1ccnc2cc(Cl)ccc12)c1ccc(N)cc1`, the activation is 18.9% (active). With `CC1CCN(c2ccc3c(c2)S(=O)(=O)c2cccc(C(=O)NCc4ccc(F)cc4)c2C3=O)CC1`, the activation was 1.28%. For `Cc1csc(NS(=O)(=O)c2cccc([N+](=O)[O-])c2)n1` the value was 10.9%; for `CC(C)c1ccc(C2c3[nH]c4ccccc4c3C[C@H]3C(=O)N(c4ccccc4C(=O)N4CCC(C(=O)O)CC4)C(=O)N23)cc1` (some centres undefined), 12% (active). For the compound `CCC(=O)N/C(=N/c1nc(C)cc(C)n1)Nc1ccccc1`, the activation is 7.51%. In the case of `CCCN1C(=O)/C(=C/c2ccc(N3CCOCC3)cc2)NC1=S` it was 217% (active); in that of `COc1ccc(/C=C2\SC(=S)N(CCCC(=O)Nc3ccccn3)C2=O)cc1OC`, 9.09%; in that of `Cc1ccc(-n2nnnc2C(=Cc2ccc(N(C)C)cc2)c2nnnn2-c2ccc(C)cc2)cc1`, 14.4% (active).

With `Cn1c(=O)c(NCCc2ccccc2)c2c3c(cccc31)C(=O)c1ccccc1-2`, the activation is 2.98%. With `C=C1CCN(C(CC(C)C)C(=O)OC)S(=O)(=O)c2ccccc21` (centres undefined), the activation was 4.69%. In the case of `O=C(Nc1ccccc1OC(=O)c1ccccc1)c1ccccc1` it was 235% (active); in that of `Cc1ccc2[nH]cc(/C=C/c3cc[n+](C)cc3)c2c1`, 6.68%; in that of `C=CCN1C(=O)c2ccccc2NC1c1cc(Br)cs1` (centres undefined), 53.6% (active).
